Test results from paper PMC3498903 (Journal of medicinal chemistry, 2012).
Entries after “also recorded” stand apart in the source; their conditions may differ. Where a name gives a salt, the structure may show the parent alone. Read-outs that look alike come from different tables or passages of the source.

Assays:
[1] = test system: THdhxgTRP tachyzoites transfected with pLK47; experiment: Insertional mutagenesis experiments: selection of resistant mutants; assay type: cell-based, Toxoplasma gondii; conditions: prolonged incubation (six weeks); data not shown
mice = experiment: In vivo toxicity in uninfected mice dosed orally; conditions: for Day of Death: Challenge None, B7 mice; for toxic effects on oral dosing (survival, well-being criteria): gavage daily for nine days, 100mg/kg
HFF cells = experiment: In vitro toxicity assay on HFF host cells; assay type: cell-based, human; conditions: HFF used as host cells in the parasite assay
[2] = test system: T. gondii TgGoatUS4 oocysts; experiment: Mouse model of T. gondii oocyst infection, TgGoatUS4 oocysts; assay type: in vivo, Toxoplasma gondii; conditions: 25 or 100 mg/kg, versus untreated infected mice
Outline: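 Mice, 5 per group, were challenged orally with TgGoatUS4 oocysts that had been sporulated in 2% sulfuric acid and neutralised with 3.3% NaOH. Test compound was given at 100 or 25 mg/kg as a 1 mL suspension by oral gavage in 1% DMSO/5% PEG 400/94% of 0.5% CMC. Controls were compound-only and untreated infected mice. Survival was observed daily, with tachyzoites sought in tissue smears.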

T. gondii tachyzoites = experiment: In vitro inhibition of T. gondii tachyzoites; assay type: cell-based, Toxoplasma gondii; conditions: for MIC50 / MIC90: T. gondii tachyzoites in vitro; for activity against T. gondii tachyzoites in words: in vitro, only MIC50 ≤ 1 μM considered active
P. falciparum TM91-C235 = experiment: Malaria SYBR Green I-based fluorescence; assay type: cell-based, Plasmodium falciparum; conditions: for IC50: Plasmodium falciparum, 72 h; for efficacy against TM91-C235 compared with D6: comparison of IC50 values of the two strains
[3] = test system: P. falciparum D6 (CDC/Sierra Leone); experiment: Malaria SYBR Green I-based fluorescence; assay type: cell-based; conditions: Plasmodium falciparum, D6, 72 h, read-out: D6 IC50
RH-YFP tachyzoites = experiment: Determination of static or cidal effects on RH-YFP tachyzoites; assay type: cell-based, Toxoplasma gondii; conditions: 1 μM; for static or cidal effect: Conditions A-D, growth assessed at days 11, 17, 25; for duration of treatment giving a cidal effect: compound removed after treatment
[4] = Hydrolytic stability on incubation in THF and buffer; conditions: mixture of THF and buffer (pH 7.4 or pH 8.5); data not shown
T. gondii Me-49 oocysts = experiment: Mouse model of T. gondii oocyst infection, ME49 oocysts; assay type: in vivo, Toxoplasma gondii; conditions: 25 or 100 mg/kg, versus untreated infected mice
Outline: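 […] female mice (~25 g), 5 per group. Each mouse received test compound at 100 or 25 mg/kg (2.5 or […], 1.0 mL) by oral gavage in 1% DMSO/5% PEG 400/94% of 0.5% CMC, with or without 100 acid-sporulated, NaOH-neutralised ME49 oocysts orally. Controls were compound-only and oocyst-only groups. Mice were observed daily for survival. Infection was confirmed by tachyzoites in tissue smears.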

**Q.** For “2-((2,4-bis(trifluoromethyl)phenyl)carbamoyl)-4-chlorophenyl(2-hydrazinyl-2-oxoethyl) (methyl)carbamate hydrochloride [Compound 14b]”, which “growth of insertional mutant parasites in the presence of compound” value (“growth of insertional mutant parasites” below) [1] is on record?
**A.** No parasite growth

**Q.** What about the “Day of Death” value (mice; 25 mg/kg oral gavage) of the same compound?
**A.** None

**Q.** And the “Day of Death” value (mice; 100 mg/kg oral gavage)?
**A.** None

**Q.** What about the “toxic effects on oral dosing (survival, well-being criteria)” value (mice) of the same compound?
**A.** all mice were alive and appeared healthy

**Q.** And the Toxicity (HFF cells)?
**A.** >1000 nM

**Q.** What about the increased survival [2] of the same compound?
**A.** 1 days

**Q.** With “5-chloro-2-hydroxy-N-(3,4,5-trimethoxyphenyl)benzamide [Compound 3q]” as the compound, how does the MIC50 (T. gondii tachyzoites) read?
**A.** >1 µM

**Q.** And the MIC90 (T. gondii tachyzoites)?
**A.** >1 µM

**Q.** And the “activity against T. gondii tachyzoites in words” value (“activity” for short) (T. gondii tachyzoites)?
**A.** devoid of activity; also recorded: inactive

**Q.** Which MIC50 (T. gondii tachyzoites) does the source give for “5-chloro-2-hydroxy-N-(5-methoxy-2-methylphenyl)benzamide [Compound 3x]” here?
**A.** >1 µM

**Q.** And the MIC90 (T. gondii tachyzoites)?
**A.** >1 µM

**Q.** For “5-chloro-N-(3-cyano-4-fluorophenyl)-2-hydroxybenzamide [Compound 3t]”, which MIC50 (T. gondii tachyzoites) is on record?
**A.** >1 µM

**Q.** What about the MIC90 (T. gondii tachyzoites) of the same compound?
**A.** >1 µM

**Q.** What does the source list for `CCN(CC)CCCC(C)Nc1ccnc2cc(Cl)ccc12` (stereo not drawn) [Chloroquine, reference compound]?
**A.** IC50 (P. falciparum TM91-C235; read-out: C235 IC50): 89 nM; IC50 [3]: 7 nM

**Q.** With `CC(C)(C)c1cccc(NC(=O)c2cc(Cl)ccc2O)c1` [Compound 3i, N-(3-tert-butylphenyl)-5-chloro-2-hydroxybenzamide] as the compound, how does the “growth of insertional mutant parasites” value [1] read?
**A.** No parasite growth

**Q.** And the “static or cidal effect” value (RH-YFP tachyzoites)?
**A.** parasitostatic; also recorded: static effect

**Q.** What about the IC50 (P. falciparum TM91-C235; read-out: C235 IC50, multi-drug resistant strain TM91-C235, 72 hours) of the same compound?
**A.** > 6500 nM

**Q.** What about the “efficacy against TM91-C235 compared with D6” value (shortened to “efficacy … compared with D6”) (P. falciparum TM91-C235) of the same compound?
**A.** two-fold higher IC50

**Q.** And the Toxicity (HFF cells)?
**A.** >1000 nM

**Q.** What about the “activity” value (T. gondii tachyzoites) of the same compound?
**A.** much more active than 3l

**Q.** Which “growth of insertional mutant parasites” value [1] does the source give for `O=C(Nc1cc(C(F)(F)F)cc(C(F)(F)F)c1)c1cc(Cl)ccc1O` [Compound 3j] here?
**A.** No parasite growth

**Q.** And the “static or cidal effect” value (RH-YFP tachyzoites)?
**A.** parasitocidal; also recorded: cidal

**Q.** What about the “duration of treatment giving a cidal effect” value (“duration” below) (RH-YFP tachyzoites) of the same compound?
**A.** cidal effect after four days of treatment

**Q.** And the “efficacy … compared with D6” value (P. falciparum TM91-C235)?
**A.** equally effective

**Q.** And the Toxicity (HFF cells)?
**A.** >1000 nM

**Q.** And the “activity” value (T. gondii tachyzoites)?
**A.** promising activity

**Q.** For `O=C(Nc1ccc([N+](=O)[O-])cc1Cl)c1ccccc1O` [Compound 3k, N-(2-chloro-4-nitrophenyl)-2-hydroxybenzamide], which “activity” value (T. gondii tachyzoites) is on record?
**A.** eliminated activity altogether

**Q.** For `COc1ccc(NC(=O)c2cc(Cl)ccc2O)cc1OC` [Compound 3v, 5-chloro-N-(3,4-dimethoxyphenyl)-2-hydroxybenzamide], which “activity” value (T. gondii tachyzoites) is on record?
**A.** devoid of activity

**Q.** For `O=C(Nc1cccc(OC(F)F)c1)c1cc(Cl)ccc1O` [Compound 3z, 5-chloro-N-(3-(difluoromethoxy)phenyl)-2-hydroxybenzamide], which MIC50 (T. gondii tachyzoites) is on record?
**A.** >1 µM

**Q.** And the MIC90 (T. gondii tachyzoites)?
**A.** >1 µM

**Q.** For `Nc1ccc(NC(=O)c2cc(Cl)ccc2O)c(Cl)c1` [Compound 5, N-(4-amino-2-chlorophenyl)-5-chloro-2-hydroxybenzamide hydrochloride], which “activity” value (T. gondii tachyzoites) is on record?
**A.** all activity was lost; also recorded: destroyed

**Q.** Which “growth of insertional mutant parasites” value [1] does the source give for `O=C(Oc1ccc(Cl)cc1C(=O)Nc1ccc([N+](=O)[O-])cc1Cl)c1ccccc1` [Compound 7a, 4-chloro-2-((2-chloro-4-nitrophenyl)carbamoyl)phenyl benzoate] here?
**A.** No parasite growth

**Q.** And the “static or cidal effect” value (RH-YFP tachyzoites)?
**A.** parasitocidal; also recorded: cidal

**Q.** What about the “duration” value (RH-YFP tachyzoites) of the same compound?
**A.** cidal effect after four days of treatment

**Q.** What about the stability against hydrolysis [4] of the same compound?
**A.** hydrolytically labile

**Q.** And the “efficacy … compared with D6” value (P. falciparum TM91-C235)?
**A.** equally effective

**Q.** And the Toxicity (HFF cells)?
**A.** >1000 nM

**Q.** What about the “activity” value (T. gondii tachyzoites) of the same compound?
**A.** apparent increase in potency over 4

**Q.** Which stability against hydrolysis [4] does the source give for `COC(=O)[C@@H]1CCCN1C(=O)Oc1ccc(Cl)cc1C(=O)Nc1ccc([N+](=O)[O-])cc1Cl` [Compound 7b, (S)-1-(4-chloro-2-((2-chloro-4-nitrophenyl)carbamoyl)phenyl) 2-methyl pyrrolidine-1,2-dicarboxylate] here?
**A.** much more stable against hydrolysis

**Q.** With `O=C(Nc1ccc([N+](=O)[O-])cc1Cl)c1cc(Cl)ccc1OC(=O)N1CCOCC1` [Compound 7c, 4-chloro-2-((2-chloro-4-nitrophenyl)carbamoyl)phenyl morpholine-4-carboxylate] as the compound, how does the stability against hydrolysis [4] read?
**A.** much more stable against hydrolysis

**Q.** And the “activity” value (T. gondii tachyzoites)?
**A.** devoid of activity

**Q.** What does the source list for `CN1CCN(C(=O)Oc2ccc(Cl)cc2C(=O)Nc2ccc([N+](=O)[O-])cc2Cl)CC1` [Compound 7d, 4-chloro-2-((2-chloro-4-nitrophenyl)carbamoyl)phenyl 4-methylpiperazine-1-carboxylate]?
**A.** stability against hydrolysis [4]: much more stable against hydrolysis; activity against T. gondii tachyzoites in words (T. gondii tachyzoites): modest activity; also recorded: devoid of activity

**Q.** For `CN(CC(=O)NN)C(=O)Oc1ccc(Cl)cc1C(=O)Nc1ccc([N+](=O)[O-])cc1Cl.Cl` [Compound 14a, 4-chloro-2-((2-chloro-4-nitrophenyl)carbamoyl)phenyl (2-hydrazinyl-2-oxoethyl)(methyl) carbamate hydrochloride], which “static or cidal effect” value (RH-YFP tachyzoites) is on record?
**A.** cidal

**Q.** And the “duration” value (RH-YFP tachyzoites)?
**A.** cidal effect after ten days of treatment

**Q.** And the “efficacy … compared with D6” value (P. falciparum TM91-C235)?
**A.** equally effective

**Q.** And the increased survival (T. gondii Me-49 oocysts)?
**A.** 1 days

**Q.** What about the “Day of Death” value (mice; 25 mg/kg oral gavage) of the same compound?
**A.** None

**Q.** And the “Day of Death” value (mice; 100 mg/kg oral gavage)?
**A.** None

**Q.** And the “toxic effects on oral dosing (survival, well-being criteria)” value (mice)?
**A.** all mice were alive and appeared healthy

**Q.** What about the Toxicity (HFF cells) of the same compound?
**A.** >1000 nM

**Q.** Which results are given for “N-(2,3-dihydrobenzo[b][1,4]dioxin-6-yl)-2-hydroxybenzamide [Compound 3ab]”?
**A.** MIC50 (T. gondii tachyzoites): >1 µM; MIC90 (T. gondii tachyzoites): >1 µM; activity against T. gondii tachyzoites in words (T. gondii tachyzoites): devoid of activity; also recorded: inactive

**Q.** With “N-(2,4-dichlorophenyl)-5-chloro-2-hydroxybenzamide [Compound 3n]” as the compound, how does the “activity” value (T. gondii tachyzoites) read?
**A.** slight activity; also recorded: active

**Q.** With “N-(2,4-difluorophenyl)-5-chloro-2-hydroxybenzamide [Compound 3o]” as the compound, how does the MIC50 (T. gondii tachyzoites) read?
**A.** >1 µM

**Q.** What about the MIC90 (T. gondii tachyzoites) of the same compound?
**A.** >1 µM

**Q.** What about the “activity” value (T. gondii tachyzoites) of the same compound?
**A.** inactive

**Q.** For “N-(2-chloro-5-nitrophenyl)-5-methyl-2-hydroxybenzamide [Compound 3m]”, which “activity” value (T. gondii tachyzoites) is on record?
**A.** decreased potency; also recorded: inactive; also recorded: about one-half as active as 4
